In PMC6287672 (International Journal for Parasitology: Drugs and Drug …, 2018):

Assays:
Assay in all cases: two-electrode voltage clamp, Xenopus oocytes
Type in all cases: cell-based
Hco-UNC-49BC [1] = molecular target: T1, Hco-UNC-49BC (Haemonchus contortus, UniProt D6BK80)
T1 sequence (D6BK80 22-496): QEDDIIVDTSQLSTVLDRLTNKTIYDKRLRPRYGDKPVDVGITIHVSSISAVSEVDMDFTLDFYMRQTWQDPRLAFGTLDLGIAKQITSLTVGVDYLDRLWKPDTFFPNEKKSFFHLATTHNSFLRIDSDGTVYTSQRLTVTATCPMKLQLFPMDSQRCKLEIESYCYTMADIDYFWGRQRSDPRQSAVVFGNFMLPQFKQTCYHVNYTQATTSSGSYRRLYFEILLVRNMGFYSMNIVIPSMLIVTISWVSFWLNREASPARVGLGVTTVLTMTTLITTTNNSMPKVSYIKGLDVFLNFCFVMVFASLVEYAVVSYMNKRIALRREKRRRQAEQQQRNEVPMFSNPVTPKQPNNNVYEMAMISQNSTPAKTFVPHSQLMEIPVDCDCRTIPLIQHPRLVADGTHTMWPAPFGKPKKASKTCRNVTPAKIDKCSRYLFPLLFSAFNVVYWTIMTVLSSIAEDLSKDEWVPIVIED
T1 sequence (D6BJF3 22-440 partner): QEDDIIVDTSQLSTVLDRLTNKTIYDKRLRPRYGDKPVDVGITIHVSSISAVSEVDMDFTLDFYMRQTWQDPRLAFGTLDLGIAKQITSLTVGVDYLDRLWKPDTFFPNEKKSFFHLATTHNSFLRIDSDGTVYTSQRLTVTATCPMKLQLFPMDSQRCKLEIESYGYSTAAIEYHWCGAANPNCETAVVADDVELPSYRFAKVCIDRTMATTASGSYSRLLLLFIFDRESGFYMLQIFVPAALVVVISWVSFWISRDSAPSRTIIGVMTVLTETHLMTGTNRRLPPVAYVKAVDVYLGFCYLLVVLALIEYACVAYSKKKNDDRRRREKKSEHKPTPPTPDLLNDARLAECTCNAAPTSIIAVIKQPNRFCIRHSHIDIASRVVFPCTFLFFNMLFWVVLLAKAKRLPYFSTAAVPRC
Summary of the method: (§1)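 Oocytes from X. laevis, collagenase-treated in OR-2 (pH 7.5) for 2 h, were co-injected with wild-type or mutant hco-unc-49b cRNA plus wild-type hco-unc-49c cRNA and kept 48 h at 20ᵒC in supplemented ND96. Cells were clamped at −60 mV and GABA in ND96 was perfused, with 1–2 min ND96 washes between doses. Currents were normalised to each oocyte's maximal GABA response and fitted with a variable-slope Hill equation (≥5 oocytes, two batches).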

Hco-UNC-49BC [2] = molecular target: T2, Hco-UNC-49BC (Haemonchus contortus, UniProt D6BK80, R241K)
T2 sequence (D6BK80 22-496 R241K): T1 sequence (D6BK80 22-496)
T2 sequence (D6BJF3 22-440 partner): T1 sequence (D6BJF3 22-440 partner)
Summary of the method: as §1

Hco-UNC-49BC [3] = molecular target: T3, Hco-UNC-49BC (Haemonchus contortus, UniProt D6BK80, E131A)
T3 sequence (D6BK80 22-496 E131A): T1 sequence (D6BK80 22-496)
T3 sequence (D6BJF3 22-440 partner): T1 sequence (D6BJF3 22-440 partner)
Summary of the method: as §1

Hco-UNC-49BC [4] = molecular target: T4, Hco-UNC-49BC (Haemonchus contortus, UniProt D6BK80, D83N)
T4 sequence (D6BK80 22-496 D83N): T1 sequence (D6BK80 22-496)
T4 sequence (D6BJF3 22-440 partner): T1 sequence (D6BJF3 22-440 partner)
Summary of the method: as §1

Hco-UNC-49BC [5] = molecular target: T5, Hco-UNC-49BC (Haemonchus contortus, UniProt D6BK80, H137A)
T5 sequence (D6BK80 22-496 H137A): T1 sequence (D6BK80 22-496)
T5 sequence (D6BJF3 22-440 partner): T1 sequence (D6BJF3 22-440 partner)
Summary of the method: as §1

Hco-UNC-49BC [6] = molecular target: T6, Hco-UNC-49BC (Haemonchus contortus, UniProt D6BK80, H137K)
T6 sequence (D6BK80 22-496 H137K): T1 sequence (D6BK80 22-496)
T6 sequence (D6BJF3 22-440 partner): T1 sequence (D6BJF3 22-440 partner)
Summary of the method: as §1

Hco-UNC-49BC [7] = molecular target: T7, Hco-UNC-49BC (Haemonchus contortus, UniProt D6BK80, R241A)
T7 sequence (D6BK80 22-496 R241A): T1 sequence (D6BK80 22-496)
T7 sequence (D6BJF3 22-440 partner): T1 sequence (D6BJF3 22-440 partner)
Summary of the method: as §1

Hco-UNC-49BC [8] = molecular target: T8, Hco-UNC-49BC (Haemonchus contortus, UniProt D6BK80, D83E)
T8 sequence (D6BK80 22-496 D83E): T1 sequence (D6BK80 22-496)
T8 sequence (D6BJF3 22-440 partner): T1 sequence (D6BJF3 22-440 partner)
Summary of the method: as §1

Hco-UNC-49BC [9] = molecular target: T9, Hco-UNC-49BC (Haemonchus contortus, UniProt D6BK80, R159A)
T9 sequence (D6BK80 22-496 R159A): T1 sequence (D6BK80 22-496)
T9 sequence (D6BJF3 22-440 partner): T1 sequence (D6BJF3 22-440 partner)
Summary of the method: as §1

Hco-UNC-49BC [10] = molecular target: T10, Hco-UNC-49BC (Haemonchus contortus, UniProt D6BK80, D83C)
T10 sequence (D6BK80 22-496 D83C): T1 sequence (D6BK80 22-496)
T10 sequence (D6BJF3 22-440 partner): T1 sequence (D6BJF3 22-440 partner)
Summary of the method: as §1

Hco-UNC-49BC [11] = molecular target: T11, Hco-UNC-49BC (Haemonchus contortus, UniProt D6BK80, D83T)
T11 sequence (D6BK80 22-496 D83T): T1 sequence (D6BK80 22-496)
T11 sequence (D6BJF3 22-440 partner): T1 sequence (D6BJF3 22-440 partner)
Summary of the method: as §1

## NCCCC(=O)O [GABA]
Hco-UNC-49BC [1]
  EC50: 68 ± 17 µM
Hco-UNC-49BC [2]
  EC50: 3790 ± 435 µM
Hco-UNC-49BC [3]
  EC50: 219 ± 21 µM
Hco-UNC-49BC [4]
  EC50: 342 ± 30 µM
Hco-UNC-49BC [5]
  EC50: 2170 ± 173 µM
Hco-UNC-49BC [6]
  EC50: 4170 ± 745 µM
Hco-UNC-49BC [7]
  EC50: 5170 ± 473 µM
Hco-UNC-49BC [8]
  EC50: 276 ± 37 µM
Hco-UNC-49BC [9]
  EC50: 5470 ± 396 µM
Hco-UNC-49BC [10]
  EC50: 454 ± 47 µM
Hco-UNC-49BC [11]
  EC50: 520 ± 34 µM
